Results on 167 variants are retold here after the RNAGym collection of RNA variant scans (doi:10.1126/science.aae0568).

This sample holds only a part of the variants without activity.

Sequences and labels used below:
B1: tRNA (parent)
chain: GUUCCGUUGGCGUAAUGGUAACGCGUCUCCCUCCUAAGGAGAAGACUGCGGGUUCGAGUCCCGUACGGAACG

In this data set the parent is B1. Description: yeast fitness relative to wild type (ratio to wild type); higher = fitter; tRNA-Arg(CCU), competitive growth, 37 C, YPD. The method in brief:
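For this measurement, the tRNA-Arg(CCU) gene was varied by chemical synthesis at a 3% per-site mutation rate across 69 sites, and each variant was placed at the native genomic locus in Saccharomyces cerevisiae. The pooled strains went through a 24-hour competition in YPD at 37°C in six parallel replicates, with amplicons from start and end populations read by 100-nucleotide paired-end sequencing. Darwinian fitness relative to wild type followed from the change in each genotype's frequency. Genotypes needed ≥ 100 starting reads, and estimates < 0.5 were set to 0.5.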
As for G6A C11U A70C, the yeast fitness came out at 0.578.
Under G6A A45C C46G C66U stands not above 0.5; under G6A A45U A69U, 0.826; under G6A C27U C29A G58C, not above 0.5.
Turning to G6A G9C G23A U26C A40U A42U, the yeast fitness is not above 0.5.
As to G6A C27U C30U, the yeast fitness was found to be 0.596.
With G6A C33A A42C, the yeast fitness worked out at 0.578.
Under G6A C27A C60A U64A stands not above 0.5; under G6A G10C C29U, not above 0.5.
As for G6A G10C A20C U28C A36U, the yeast fitness worked out at 0.695.
Turning to G6A C61U, the yeast fitness was 0.902.
Consider G6A C61A, for which the yeast fitness amounted to 0.66.
Turning to G6A G23C C49G U53G A57G, the yeast fitness is 0.567.
Under G6A C29G U47C U59A stands not above 0.5; under G6A C30U C49A, not above 0.5; under G6A G9C A21G, 0.537.
As for G6A A45G A69C, the figure is 0.748; as for G6A C11A C24G A42U, not above 0.5; as for G6A C55A, 0.587.
Under G6A C55G stands 0.656; under G6A C30G A57C G58C, not above 0.5; under G6A C31A U47C G67A, not above 0.5.
In the case of G6A C24U C61G C66U A69U, the yeast fitness is 0.568.
For G6A G18C C22G C33G, the yeast fitness was not above 0.5.
Under G6A A57U A65C A70C stands 0.534.
On to G6A C31U G41C A42U C66U, for which the yeast fitness was not above 0.5.
In the case of G6A G23U C24G U35A G48C, the yeast fitness was not above 0.5.
In the case of G6A C34U A65C, the yeast fitness amounted to 0.54.
Consider G6A C11G C34G A42G C62U, for which the yeast fitness is 0.609.
Under G6A C11U G68C stands 0.54.
As for G6A C11U U13C A43G G67U, the figure is not above 0.5; as for G6A C24U C61A, not above 0.5.
Under G6A C24A G38A G39C G52A stands 0.625.
On to G6A C49U A57C A65C A70C, for which the yeast fitness is not above 0.5.
Take G6A C34A G58C A65C A69C: the yeast fitness was not above 0.5.
As to G6A G23C C49G G50A U53G A57G, the yeast fitness was not above 0.5.
On to G6A C34G G52C A65U, for which the yeast fitness was not above 0.5.
Under G6A G12C U16A A21C stands not above 0.5; under G6A C11U C22U, 0.566; under G6A C31U, 0.933.
Under G6A C31A stands 0.819; under G6A C31G, 0.975; under G6A G18C C49A C61G, not above 0.5.
As for G6A G25A C34A G58A, the figure is not above 0.5.
As for G6A G12A A15C C24A, the yeast fitness was not above 0.5.
For the variant G6A G9C A42U, the yeast fitness is not above 0.5.
As for G6A C24U C55G A70U, the figure is 0.624; as for G6A C46G, 0.937.
As to G6A C46U, the yeast fitness was determined as 0.976.
For the variant G6A C11A C27G U35A A43U U54C A65G, the yeast fitness is not above 0.5.
Take G6A G9C C11G C34U A57G: the yeast fitness came to 0.54.
As for G6A C27A G50A A69U, the yeast fitness is 0.542.
For the variant G6A C11U, the yeast fitness came out at 0.801.
As for G6A C11A, the figure is 0.639; as for G6A C22U C27G A36G A43G, not above 0.5; as for G6A G9A C11G C24G U32A G52C, not above 0.5.
As for G6A C22G C62G, the figure is not above 0.5.
As for G6A G12C U16C A21U, the figure is 0.532; as for G6A G39A, 0.916.
For G6A A40U A69C, the yeast fitness is 0.581.
G6A C29G C30A U64G A69C: the yeast fitness is not above 0.5.
As for G6A C60G, the figure is 0.601.
G6A C60U: the yeast fitness worked out at 0.675.
Under G6A C22U A40C stands not above 0.5; under G6A C11A G17A U35G U59C, not above 0.5.
As for G6A C62G A70G, the figure is not above 0.5; as for G6A C33U A43G, not above 0.5; as for G6A C34G, 0.569.
Under G6A C34A stands 0.739.
Regarding G6A C30G C60G G68A, the yeast fitness is not above 0.5.
On to G6A G9C U19C C24U U54C, for which the yeast fitness was not above 0.5.
Under G6A C29A C62A stands not above 0.5.
Regarding G6A G9A A21U C31G, the yeast fitness is not above 0.5.
Take G6A C11G C22G U54A: the yeast fitness was not above 0.5.
Under G6A G10A stands 0.859.
Under G6A C33A G58A A65C G67A stands not above 0.5.
As to G6A G10A G17A, the yeast fitness worked out at 0.55.
As for G6A G38C U54A A65C, the figure is not above 0.5; as for G6A C62U, 0.921.
Under G6A C11U U13C C27G A69C stands 0.541.
As for G6A C27A A36G, the yeast fitness is not above 0.5.
Regarding G6A C49U G63A, the yeast fitness was 0.688.
As for G6A C11A A15G C49G G51C G68A, the figure is not above 0.5; as for G6A G9C C29U C55G, not above 0.5.
For G6A A45G A70C, the yeast fitness was 0.856.
As for G6A G12C U16C C31U G52C, the figure is 0.555.
Take G6A C11U C30U G67A: the yeast fitness was not above 0.5.
Under G6A G17A U19A C31G U53C U54A stands not above 0.5.
With G6A A70G, the yeast fitness is 0.928.
Regarding G6A A70C, the yeast fitness amounted to 0.863.
As for G6A A70U, the figure is 0.958.
On to G6A G12A G41A A65U, for which the yeast fitness worked out at 0.547.
As for G6A A40G A42G, the figure is 0.554; as for G6A C27A, 0.707.
As to G6A C27U A42U C62U, the yeast fitness was not above 0.5.
As for G6A G25C A65U, the yeast fitness was found to be 0.663.
On to G6A C11A U54G, for which the yeast fitness worked out at 0.563.
G6A G9C C11G C34U G68A: the yeast fitness is 0.574.
Regarding G6A C11U U13C A43G G52A G67A, the yeast fitness is not above 0.5.
As for G6A G12A U54C C60G, the yeast fitness is not above 0.5.
Under G6A G17C C31A A36U C55G G63A stands not above 0.5; under G6A C31A G41A A45U G58C, not above 0.5; under G6A C22G A37G U47A A70C, not above 0.5.
Under G6A C31U C34U G52A stands not above 0.5; under G6A G10C G63A, not above 0.5.
As for G6A A40U G56C, the figure is not above 0.5.
G6A A42G U64C: the yeast fitness came to 0.629.
As for G6A C24G U35A G48C A69G, the figure is 0.574; as for G6A G38C C66U, 0.532; as for G6A C29A C30G C61U A70G, not above 0.5.
Under G6A G25A A69U stands 0.68; under G6A G9C A21C C30U, not above 0.5; under G6A G12C, 0.855.
On to G6A C29G A37U G56C G67C, for which the yeast fitness is not above 0.5.
As for G6A A42G G50C, the yeast fitness was found to be 0.62.
As to G6A C31G A43C C49A U54C C60G, the yeast fitness is not above 0.5.
Under G6A C31A G68A stands not above 0.5; under G6A G18C A37C C62A, 0.604; under G6A C11A A14C U19C U32A U35C A42C, not above 0.5.
As for G6A G12A U13C U16A U19G G23A G58A G68A, the figure is not above 0.5; as for G6A C30U C62A, not above 0.5.
As for G6A C11A C66A, the figure is not above 0.5; as for G6A G23A U47A G58C, not above 0.5.
Consider G6A C34A A40U G52A A65U A70C, for which the yeast fitness is not above 0.5.
As for G6A G12C C34U A70U, the yeast fitness stood at 0.671.
For the variant G6A G25C C33U G48A G63A, the yeast fitness is not above 0.5.
Under G6A C11G U35A A37U U53A A65G stands not above 0.5; under G6A G17C C31G G50U U53A, 0.559.
As for G6A C11G A21G C24A G52A C60A A69G, the figure is not above 0.5; as for G6A G23C C61U, not above 0.5; as for G6A G10C C34U G52C, not above 0.5.
Regarding G6A C22U C49A, the yeast fitness was not above 0.5.
As for G6A C24U C61G C66U A70G, the figure is not above 0.5; as for G6A A42C G48A C62U, 0.698; as for G6A C24U G63A, 0.674.
As for G6A C29U C33G G67A, the figure is not above 0.5.
In the case of G6A C11U C22G U47A C60U, the yeast fitness was not above 0.5.
On to G6A C22G U47A A65G, for which the yeast fitness is not above 0.5.
For G6A G18A, the yeast fitness was 0.824.
With G6A C46U G50A C61G, the yeast fitness is not above 0.5.
Under G6A C33G C34G stands not above 0.5; under G6A G17C A37C, 0.634.
With G6A G12A C33G U54A U59A G67A, the yeast fitness was not above 0.5.
Under G6A G9A A14U G63A stands 0.747; under G6A C24G C31G, 0.527; under G6A G10C A15U A70G, not above 0.5.
G6A G17C G51A: the yeast fitness is not above 0.5.
Under G6A C22U C30G A36G C62U A65U stands not above 0.5; under G6A G23C C30G G39C, not above 0.5.
Under G6A C11A C46A A57G stands not above 0.5.
Under G6A C24G C34G stands not above 0.5.
On to G6A G12A A57U, for which the yeast fitness was not above 0.5.
Under G6A C29U A57G U59C C62U stands not above 0.5.
As for G6A C11A G52U, the yeast fitness was not above 0.5.
As for G6A C61G A70C, the figure is 0.522; as for G6A C31G A43C C49A U54C, not above 0.5.
Take G6A C34A A37C A40U: the yeast fitness is not above 0.5.
With G6A C49U C55U, the yeast fitness is 0.561.
As for G6A A37U C62G, the yeast fitness is not above 0.5.
As for G6A G9C C11G C27U C34U G68A, the figure is not above 0.5; as for G6A G9U C11U A70C, 0.533; as for G6A G12C U16C C31U G52C A70G, 0.651.
With G6A A40G G44A, the yeast fitness was 0.614.
G6A C61U A69U: the yeast fitness came to 0.632.
Under G6A C24A U53C A57C A65U stands not above 0.5; under G6A G10C C24U C34U A36U C46A, not above 0.5; under G6A C22G G44C A70C, not above 0.5.
